What was measured:
[1] = biological target: T1, Low molecular weight phosphotyrosine protein phosphatase (Saccharomyces cerevisiae S288c, UniProt P40347); assay: Inhibition of Saccharomyces cerevisiae Ltp1
T1 sequence (P40347 whole entry): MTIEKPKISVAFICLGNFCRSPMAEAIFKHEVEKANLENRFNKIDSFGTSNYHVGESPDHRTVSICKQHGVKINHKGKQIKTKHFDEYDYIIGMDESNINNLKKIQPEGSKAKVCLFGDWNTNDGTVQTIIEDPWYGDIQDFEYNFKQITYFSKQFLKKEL
In short: (§1)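 p-Nitrophenylphosphate hydrolysis at 37 °C in pH 7.0 buffer with 0.075 M β,β-dimethylglutarate, 1 mM EDTA and 5 mM DTT. The enzyme was added to start the reaction, which was stopped with 1 M KOH. Released p-nitrophenolate was read at 400 nm. Initial rates were measured in triplicate with substrate fixed at each PTP's Km. IC50 was fitted from Vi/V0 = IC50/(IC50+[I]).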

[2] = biological target: T2, Tyrosine-protein phosphatase non-receptor type 1 (Homo sapiens, UniProt P18031); assay: Inhibition of GST-tagged human PTP1B; in short: as §1
T2 sequence (P18031 whole entry): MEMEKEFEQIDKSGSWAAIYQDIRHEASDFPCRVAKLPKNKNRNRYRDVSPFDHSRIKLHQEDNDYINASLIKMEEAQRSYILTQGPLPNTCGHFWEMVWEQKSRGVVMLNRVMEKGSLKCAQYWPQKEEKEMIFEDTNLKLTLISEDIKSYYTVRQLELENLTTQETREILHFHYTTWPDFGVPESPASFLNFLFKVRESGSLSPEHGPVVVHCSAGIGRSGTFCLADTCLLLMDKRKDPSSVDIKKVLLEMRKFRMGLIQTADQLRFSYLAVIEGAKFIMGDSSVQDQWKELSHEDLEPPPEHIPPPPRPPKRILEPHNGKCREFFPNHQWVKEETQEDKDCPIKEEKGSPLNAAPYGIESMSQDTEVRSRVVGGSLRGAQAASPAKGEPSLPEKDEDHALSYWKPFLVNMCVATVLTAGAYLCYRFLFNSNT

[3] = biological target: Low molecular weight PTP, IF2 isoform (Homo sapiens); assay: Inhibition of GST-tagged human LMW PTP1B IF2 isoform
[4] = biological target: T3, Low molecular weight phosphotyrosine protein phosphatase (Homo sapiens, UniProt P24666); assay: Inhibition of GST-tagged human LMW PTP1B IF1 isoform; in short: as §1
T3 sequence (P24666 whole entry): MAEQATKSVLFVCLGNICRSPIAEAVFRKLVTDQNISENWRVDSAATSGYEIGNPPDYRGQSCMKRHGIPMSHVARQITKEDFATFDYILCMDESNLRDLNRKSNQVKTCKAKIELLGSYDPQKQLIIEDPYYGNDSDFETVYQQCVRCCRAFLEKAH

IC50 [1] [µM]	IC50 [2] [µM]	IC50 [3] [µM]	IC50 [4] [µM]	SMILES
> 500	14	–	–	O=C(O)c1ccc(CN2C(=O)/C(=C/c3cccc4ccccc34)S/C2=N\c2ccccc2)cc1
12.9	3.8	–	–	O=C(O)c1ccc(CN2C(=O)/C(=C/c3cccc(OCc4ccccc4)c3)S/C2=N\c2ccccc2)cc1
6.3	1.1	–	–	O=C(O)c1ccc(CN2C(=O)/C(=C/c3ccc(Oc4ccccc4)cc3)S/C2=N\c2ccccc2)cc1
11.1	1.9	–	–	O=C(O)c1ccc(CN2C(=O)/C(=C/c3cccc(Oc4ccccc4)c3)S/C2=N\c2ccccc2)cc1
27.6	1.9	13.8	3.7	O=C(O)c1ccc(CN2C(=O)/C(=C/c3ccc4ccccc4c3)S/C2=N\c2ccccc2)cc1
195	30.1	270	47.7	O=C(O)c1ccc(CN2C(=O)/C(=C/c3ccc(O)cc3)S/C2=N\c2ccccc2)cc1

The remaining lines, values behind:

SMILES	IC50 [1] [µM]	IC50 [2] [µM]	IC50 [3] [µM]	IC50 [4] [µM]
COc1cc(/C=C2\S/C(=N\c3ccccc3)N(Cc3ccc(C(=O)O)cc3)C2=O)ccc1O	> 250	33.7	–	–
O=C(O)c1ccc(CN2C(=O)/C(=C/c3ccc(OCc4ccccc4)cc3)S/C2=N\c2ccccc2)cc1	15.9	1.1	–	–
O=C(O)c1ccc(CN2C(=O)/C(=C/c3cccc(O)c3)S/C2=N\c2ccccc2)cc1	> 250	35.4	> 250	62.5
COc1ccc(/C=C2\S/C(=N\c3ccccc3)N(Cc3ccc(C(=O)O)cc3)C2=O)cc1O	> 250	32.1	–	–
O=C(O)c1ccc(CN2C(=O)/C(=C/c3ccc(O)c(C(=O)O)c3)S/C2=N\c2ccccc2)cc1	345	19.5	–	–

Source: ChEMBL document CHEMBL1153913, “5-Arylidene-2-phenylimino-4-thiazolidinones as PTP1B and LMW-PTP inhibitors” (Bioorg Med Chem, 2009)
